# “Also recorded” adds a separate entry of the source. Where two headings read alike, the source gives them in different places.
# Columns and labels:
# [1] = test system: SK-OV-3 (ovarian); test: SRB cytotoxicity assay, SK-OV-3; format: cell-based, human; settings: read-out: GI50 SRB Assay SK-OV-3; 48 h treatment; average of n ≥ 3
# [2] = test system: tubulin; test: Colchicine binding assay; settings: inhibitor 5 μM; 1.0 μM tubulin, 5.0 μM [3H]colchicine
# [3] = test system: NCI-H460 (lung); test: SRB cytotoxicity assay, NCI-H460; format: cell-based, human; settings: read-out: GI50 SRB Assay NCI-H460; 48 h treatment; average of n ≥ 3
# [4] = test system: DU-145 (prostate); test: SRB cytotoxicity assay, DU-145; format: cell-based, human; settings: read-out: GI50 SRB Assay DU-145; 48 h treatment; average of n ≥ 3
# [5] = biological target: T1, LAP (from porcine kidney microsomes) (Sus scrofa, UniProt P15145); test: In vitro LAP cleavage assay; format: in vitro ADME; settings: for % Cleavage by LAP: area ratio of parent drug and prodrug (HPLC); for % Cleavage by LAP / Specific Activity of LAP: pH 7.2, 37 °C; for Cleavage rate relative to corresponding serinamide analogue: glycinamide versus serinamide prodrug of the same isomer; for Specific Activity of LAP: rate study; for Cleavage with a large amount of LAP (in words): 1.5 units of LAP
# T1 sequence (P15145 1-963): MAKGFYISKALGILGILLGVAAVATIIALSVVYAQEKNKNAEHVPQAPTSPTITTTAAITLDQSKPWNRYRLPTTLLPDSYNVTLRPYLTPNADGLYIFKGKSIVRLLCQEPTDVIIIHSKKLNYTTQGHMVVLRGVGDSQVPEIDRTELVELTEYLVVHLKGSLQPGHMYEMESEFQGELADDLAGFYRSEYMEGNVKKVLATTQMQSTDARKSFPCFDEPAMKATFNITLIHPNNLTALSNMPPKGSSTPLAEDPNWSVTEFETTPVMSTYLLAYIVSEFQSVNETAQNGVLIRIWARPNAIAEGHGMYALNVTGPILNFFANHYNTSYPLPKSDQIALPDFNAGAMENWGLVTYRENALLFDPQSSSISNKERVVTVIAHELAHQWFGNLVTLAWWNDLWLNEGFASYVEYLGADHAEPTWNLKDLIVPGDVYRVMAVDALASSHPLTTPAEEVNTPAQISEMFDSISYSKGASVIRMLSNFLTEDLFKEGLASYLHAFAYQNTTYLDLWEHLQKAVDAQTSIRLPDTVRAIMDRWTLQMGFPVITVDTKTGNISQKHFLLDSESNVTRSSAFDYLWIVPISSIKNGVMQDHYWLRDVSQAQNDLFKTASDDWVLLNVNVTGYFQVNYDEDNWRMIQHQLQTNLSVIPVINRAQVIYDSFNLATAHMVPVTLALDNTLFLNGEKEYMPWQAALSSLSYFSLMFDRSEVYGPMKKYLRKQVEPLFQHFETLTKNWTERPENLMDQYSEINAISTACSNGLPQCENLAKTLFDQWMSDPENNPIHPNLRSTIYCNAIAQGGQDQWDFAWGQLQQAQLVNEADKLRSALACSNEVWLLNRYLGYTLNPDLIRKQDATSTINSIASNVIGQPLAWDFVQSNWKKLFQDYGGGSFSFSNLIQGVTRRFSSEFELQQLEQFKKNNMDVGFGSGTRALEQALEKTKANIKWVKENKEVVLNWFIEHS
# [6] = test system: HUVECs; settings: cited from earlier work
# [7] = test system: human cancer cell lines [SK-OV-3 (ovarian), NCI-H460 (lung), and DU-145 (prostate)]; test: SRB cytotoxicity, stated across all three cell lines; format: cell-based; settings: for GI50 values described in words: parent drugs, three cell lines
# [8] = test system: MDA-MB-231-luc human breast tumor; test: In vivo dynamic bioluminescence imaging; parameters: species or system SCID mice; settings: for BLI signal compared with baseline (significance): 4 h and 24 h
# [9] = test system: HUVECs; test: In vitro HUVEC tubule disruption assay; format: cell-based, human; settings: for Disruption of capillary-like network of tubules (HUVECs): concentration of 0.1 μM; for Disruption of HUVEC tubular network on matrigel: concentration of 1.0 μM
# Method in brief: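 HUVECs (124,000 cells in M200 growth factors) plated on Matrigel (9.5 mg/mL) that had been pre-set 60 min at 37 °C; cells incubated 16 h at 37 °C to form tubule network. Test compound then added at 0.01, 0.1 or 1.0 μM. Network photographed, 9 fields/well, 40x objective.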
compound,measurement,setting,value
"(Z)-2-(2'-Methoxy-4'-aminophenyl)-1-(3,4,5-trimethoxyphenyl)ethene hydrochloride [Compound 9]",GI50,[1],7.35 ± 3.5 nM
same,Inhibition of Colchicine Binding (% Inhibition±SD),[2],75±0.90%
same,GI50,[3],26.3 ± 16.1 nM
same,GI50,[4],28.5 ± 23.2 nM
"COc1ccc(/C=C\c2cc(OC)c(OC)c(OC)c2)cc1NC(=O)[C@@H](N)CO.Cl [AVE8062, reference compound]",Cleavage by LAP (in words),[5],effectively cleaved
"COc1ccc2c(c1NC(=O)[C@@H](N)CO)CCC=C2c1cc(OC)c(OC)c(OC)c1.Cl [Compound 38, (S)-2-Amino-3-hydroxy-N-(2-methoxy-5-(3,4,5-trimethoxyphenyl)-7,8-dihydronaphthalen-1-yl)propanamide hydrochloride]",% Cleavage by LAP,[5],< 10%
"COc1ccc2c(c1NC(=O)[C@@H](N)CO)CCCC=C2c1cc(OC)c(OC)c(OC)c1.Cl [Compound 39, (S)-2-Amino-3-hydroxy-N-(3-methoxy-9-(3,4,5-trimethoxyphenyl)-6,7-dihydro-5H-benzo[7]annulen-4-yl)propanamide hydrochloride]",% Cleavage by LAP,[5],< 10%
same,GI50,[3],53800 ± 864 nM
same,GI50,[4],69400 ± 31300 nM
"COc1ccc2c(c1NC(=O)CN)CCCC=C2c1cc(OC)c(OC)c(OC)c1.Cl [Compound 45, 2-Amino-N-(3-methoxy-9-(3,4,5-trimethoxyphenyl)-6,7-dihydro-5H-benzo[7]annulen-4-yl)acetamide hydrochloride]",% Cleavage by LAP,[5],100%
"COc1ccc2c(c1N)CCCC=C2c1cc(OC)c(OC)c(OC)c1 [Compound 33, 1-Amino-2-methoxy-5-(3’,4’,5’-trimethoxyphenyl)-benzosuber-5-ene]",HUVEC tubule disruption and cell rounding effect,[6]; 0.1 μM,significant tubule disruption and cell rounding effect
same,HUVEC tubule disruption and cell rounding effect,[6]; 1 μM,greatly enhanced
same,HUVEC tube disruption and cell rounding capability,[6],robust tubule disruption
same,GI50 values described in words,[7],highly potent
"COc1ccc(/C=C\c2cc(OC)c(OC)c(OC)c2)c(NC(=O)CN)c1.Cl [Compound 16, (Z)-2-amino-N-(5-methoxy-2-(3,4,5-trimethoxystyryl)phenyl)acetamide hydrochloride]",Cleavage by LAP (in words),[5],quantitative cleavage; also recorded: quantitatively cleaved
same,% Cleavage by LAP,[5],100%
same,Cleavage rate relative to corresponding serinamide analogue,[5],150 times
same,Specific Activity of LAP,[5],180 μM/min/enzyme unit
same,Cytotoxicity against selected human cancer cell lines (in words),[7],significant cytotoxicity
"COc1ccc(/C=C\c2cc(OC)c(OC)c(OC)c2)cc1OP(=O)(O)O [CA4P, combretastatin A-4 phosphate, reference compound]",BLI signal compared with baseline (significance),[8]; CA4P 120 mg/kg ip,significantly less signal
same,BLI signal versus saline control (significance),"[8]; CA4P 120 mg/kg ip, p<0.05",significantly different from saline
"COc1ccc(/C=C\c2cc(OC)c(OC)c(OC)c2)c(NC(=O)[C@@H](N)CO)c1.Cl [Compound 15, (S,Z)-2-amino-3-hydroxy-N-(5-methoxy-2-(3,4,5-trimethoxystyryl)phenyl)propanamide hydrochloride]",Cleavage by LAP (in words),[5],effectively cleaved
same,Specific Activity of LAP,[5],1.2 μM/min/enzyme unit
same,Cytotoxicity against selected human cancer cell lines (in words),[7],significant cytotoxicity
"COc1ccc2c(c1NC(=O)CN)CCC=C2c1cc(OC)c(OC)c(OC)c1.Cl [Compound 44, 2-Amino-N-(2-methoxy-5-(3,4,5-trimethoxyphenyl)-7,8-dihydronaphthalen-1-yl)acetamide hydrochloride]",% Cleavage by LAP,[5],100%
same,Specific Activity of LAP,[5],15.5 μM/min/enzyme unit
same,BLI signal versus saline control (significance),"[8]; 5 mg/kg ip, 4 h time point",not significantly different from saline control
same,BLI signal versus saline control (significance),"[8]; 15 mg/kg ip, p<0.05",significantly different from saline
same,BLI signal compared with baseline (significance),[8]; 10 or 15 mg/kg ip,significantly less signal
"COc1ccc(/C=C/c2cc(OC)c(OC)c(OC)c2)c(NC(=O)CN)c1.Cl [Compound 18, (E)-2-amino-N-(5-methoxy-2-(3,4,5-trimethoxystyryl)phenyl)acetamide hydrochloride]",Cleavage by LAP (in words),[5],quantitative cleavage; also recorded: quantitatively cleaved
same,% Cleavage by LAP,[5],100%
same,Cleavage rate relative to corresponding serinamide analogue,[5],more than 100 times
same,Cytotoxicity against selected human cancer cell lines (in words),[7],more cytotoxic than the corresponding serinamide AAPC 17
"COc1ccc(/C=C/c2cc(OC)c(OC)c(OC)c2)c(NC(=O)C(N)CO)c1.Cl (stereo in doubt) [Compound 17, (S,E)-2-amino-3-hydroxy-N-(5-methoxy-2-(3,4,5-trimethoxystyryl)phenyl)propanamide hydrochloride]",Cleavage by LAP (in words),[5],effectively cleaved
"COc1ccc(/C=C\c2cc(OC)c(OC)c(OC)c2)c(NC(=O)[C@@H](N)CO)c1NC(=O)[C@@H](N)CO.Cl.Cl [Compound 23, (2S, 2'S)-N, N’-(3-methoxy-6-((Z)-3,4,5-trimethoxystyryl)-1,2-phenylene)bis(2-amino-3-hydroxypropanamide) dihydrochloride]",Cleavage by LAP (in words),[5],resistant to LAP mediated cleavage
same,Cleavage with a large amount of LAP (in words),[5],did not result in any observable cleavage
"COc1ccc(/C=C\c2cc(OC)c(OC)c(OC)c2)c(NC(=O)[C@@H](N)CO)c1NC(=O)[C@@H](N)CO [Compound 22, (2S, 2'S)-N, N’-(3-methoxy-6-((Z)-3,4,5-trimethoxystyryl)-1,2-phenylene)bis(2-amino-3-hydroxypropanamide)]",Cleavage by LAP (in words),[5],resistant to LAP mediated cleavage
same,Cleavage with a large amount of LAP (in words),[5],did not result in any observable cleavage
"COc1ccc(/C=C\c2cc(OC)c(OC)c(OC)c2)c(N)c1 [Compound 7, (Z)-2-(2′-amino-4′-methoxyphenyl)-1-(3,4,5-trimethoxyphenyl)ethene]",GI50 values described in words,[7],highly potent
"COc1ccc(/C=C\c2cc(OC)c(OC)c(OC)c2)c(N)c1N [Compound 8, (Z)-2-(2′,3′-Diamino-4′-methoxyphenyl)-1-(3,4,5-trimethoxyphenyl)ethene]",Disruption of capillary-like network of tubules (HUVECs),[9],significant disruption
same,Disruption of HUVEC tubular network on matrigel,[9],extensive disruption
same,GI50 values described in words,[7],highly potent
"COc1ccc(/C=C\c2cc(OC)c(OC)c(OC)c2)c(N)c1N.Cl [Compound 10, (Z)-2-(2′,3′-Diamine hydrochloride-4′-methoxyphenyl)-1-(3,4,5-trimethoxyphenyl)ethene]",Reduction in light emission (BLI) relative to baseline,"[8]; 80 mg/kg ip, 2 h post treatment, 17 min time-point",approximately 95%
same,Reduction in bioluminescence compared to saline control,"[8]; 80 mg/kg, 2 h post treatment",greater than 95%
same,Disruption of capillary-like network of tubules (HUVECs),[9],significant disruption
same,Disruption of HUVEC tubular network on matrigel,[9],extensive disruption
"COc1ccc(/C=C\c2cc(OC)c(OC)c(OC)c2)c(NC(=O)CN)c1NC(=O)CN.Cl.Cl [Compound 24, (Z)-N,N'-(3-methoxy-6-(3,4,5-trimethoxystyryl)-1,2-phenylene)bis(2-aminoacetamide)]",Cleavage by LAP (in words),[5],resistant to LAP mediated cleavage
same,Disappearance of the prodrug on LAP treatment,"[5]; LAP 0.12 units, by 25 h",greater than 95%
same,% Cleavage by LAP,[5],<10-90%
